# Laboratory results published in ChEMBL document CHEMBL4334452, “Monosaccharide Analogues of Anticancer Peptide R-Lycosin-I: Role of Monosaccharide Conjugation in Complexation and the Potential of Lung Cancer Targeting and Therapy” (J Med Chem, 2019).
# Activity calls are given as the source filed them. The calls are words filed in the database; no cut-off is given here. *1 amine or outer side, *2 acyl side, *3 side chain or, on linkers, in order; H or OH if unused. Where a SMILES comes first, the peptide text is derived from it. The star is where a group is joined. NH(CH2)3O(βDGlc) = OC[C@H]1O[C@@H](OCCCN*)[C@H](O)[C@@H](O)[C@@H]1O; Glutaryl = O=C(CCCC(=O)[*:2])[*:1]
# How the values were obtained:
# [1] = system: A549; assay: Induction of apoptosis in human A549 cells assessed as increase in caspase-3 activity at 15 uM measured after 24 hrs by Ac-DEVD-pNA substrate based assay relative to control; format: functional
# Procedure, shortened: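 A549 cells treated 24 h with 15 µM peptide, or medium as control. Cells lysed, and supernatant incubated with Ac-DEVD-pNA (2 mM). Absorbance read at 405 nm; activity ratio expressed against blank control, n=3.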
# [2] = system: A549; assay: Induction of mitochondrial membrane potential loss in human A549 cells at 15 uM measured after 24 hrs by JC1 staining based fluorescence microscopic analysis; format: functional, cell-based
# Procedure, shortened: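 A549 cells exposed to 15 µM peptide for 24 h, then stained with JC-1 kit. Monomer and aggregate emissions viewed by fluorescence microscopy; depolarization read as a rise in the green/red ratio, n=3.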
# [3] = system: A549; assay: Induction of apoptosis in human A549 cells assessed as appearance of surface bubbling at 15 uM measured after 24 hrs by scanning electron microscopic analysis; format: functional, cell-based
# [4] = molecular target: T1, Solute carrier family 2, facilitated glucose transporter member 1 (Homo sapiens) (UniProt P11166); assay: Binding affinity to GLUT1 in human A549 cells assessed as cytotoxicity by measuring increase in LDH release at 25 uM measured after 2 hrs; format: cell-based
# T1 sequence (whole entry): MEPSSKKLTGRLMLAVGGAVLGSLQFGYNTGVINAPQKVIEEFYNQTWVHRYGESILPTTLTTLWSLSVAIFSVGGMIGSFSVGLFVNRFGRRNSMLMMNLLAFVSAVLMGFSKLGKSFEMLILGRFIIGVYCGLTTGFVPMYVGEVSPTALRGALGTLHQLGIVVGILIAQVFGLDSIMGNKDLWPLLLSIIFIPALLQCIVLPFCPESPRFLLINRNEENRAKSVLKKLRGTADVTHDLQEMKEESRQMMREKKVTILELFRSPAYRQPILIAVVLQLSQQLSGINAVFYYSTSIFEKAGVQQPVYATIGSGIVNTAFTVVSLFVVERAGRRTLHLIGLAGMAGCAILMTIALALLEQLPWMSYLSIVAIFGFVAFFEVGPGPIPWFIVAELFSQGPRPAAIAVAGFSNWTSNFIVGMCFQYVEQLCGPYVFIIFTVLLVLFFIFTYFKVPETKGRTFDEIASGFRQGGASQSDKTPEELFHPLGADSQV
# Procedure, shortened: (§1)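 A549 cells at 2×10^3/well, allowed to adhere overnight, then exposed to peptide over a concentration series for 2 h. LDH release measured with a kit, absorbance at 490 nm. 1% Triton X-100 taken as 100% release; n=3.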
# [5] = molecular target: T1, Solute carrier family 2, facilitated glucose transporter member 1 (Homo sapiens); assay: Binding affinity to GLUT1 in human A549 cells assessed as cytotoxicity by measuring reduction in cell viability at 15 uM by trypan blue staining-based assay
# Procedure, shortened: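 A549 cells stained with trypan blue after peptide treatment at 15 µM. Dead cells appear blue and live cells unstained; live cells were counted.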
# [6] = system: A549; assay: Induction of apoptosis in human A549 cells assessed as early apoptotic cells at 8 uM measured after 4 hrs by Annexin V-FITC/propidium iodide staining-based flow cytometry (reference value: 0.39%); format: functional
# Procedure, shortened: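 A549 cells grown 24 h, trypsinized, then resuspended in medium with 8 µM peptide for 4 h at 37 °C. Cells washed with cold PBS, stained with Annexin V-FITC/PI, and analysed by flow cytometry.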
# [7] = system: A549; assay: Induction of morphological changes in human A549 cells assessed as disruption of cell membrane at 15 uM measured after 24 hrs by scanning electron microscopic analysis; format: functional, cell-based
# Procedure, shortened: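 A549 cells pre-seeded on mica sheets for 24 h at 37°C, then exposed to 15 μM peptide for 24 h at 37°C. Cells were PBS-washed twice, fixed in 4% paraformaldehyde for 15 min, dehydrated through graded ethanol and imaged by SEM at 15 kV. Untreated cells served as control.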
# [8] = molecular target: T1, Solute carrier family 2, facilitated glucose transporter member 1 (Homo sapiens); assay: Binding affinity to GLUT1 in human A549 cells assessed as cytotoxicity by measuring LDH release at 12.5 uM measured after 2 hrs relative to control; format: cell-based; procedure, shortened: as §1
# [9] = system: A549; assay: Induction of morphological changes in 3D spheroids of human A549 cells assessed as cell shrinkage at 30 uM treated every 2 days for 6 days measured every 3 days during compound dosing by microscopic analysis; format: functional, cell-based
# Procedure, shortened: (§2)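 A549 3D spheroids, one per well, in 10% medium with peptide at 30 µM final. Dosed at day 0, then re-added at days 2 and 4, for 6 days total. Spheroids washed thrice, then imaged and sized at days 0, 3 and 6. Viability read by CCK-8.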
# [10] = system: A549; assay: Induction of morphological changes in 3D spheroids of human A549 cells assessed as dissociation of 3D structure at 30 uM treated every 2 days for 6 days measured every 3 days during compound dosing by microscopic analysis; format: functional, cell-based; procedure, shortened: as §2
# [11] = Drug uptake in liver of Balb/c nu/nu mouse xenografted with human A549 cells expressing luciferase gene at 9 mg/kg, ip measured after 6 hrs by fluorescence assay; format: ADME, organism-based; settings: in vivo
# [12] = Drug uptake in heart of Balb/c nu/nu mouse xenografted with human A549 cells expressing luciferase gene at 9 mg/kg, ip measured after 6 hrs by fluorescence assay; format: ADME, organism-based; settings: in vivo
# [13] = Drug uptake in heart of Balb/c nu/nu mouse xenografted with human A549 cells expressing luciferase gene at 3 mg/kg administered intratumorally measured after 6 hrs by fluorescence assay; format: ADME, organism-based; settings: in vivo, other
# [14] = system: A549; assay: Antitumor activity against human A549 cells expressing luciferase gene xenografted in Balb/c nu/nu mouse assessed as tumor growth inhibition at 9 mg/kg, ip administered every 2 days for seven times measured on day 14 by bioluminescent imaging analysis; format: functional, organism-based
# Procedure, shortened: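 Male BALB/c nu/nu mice, 4-6 weeks old, carrying subcutaneous A549-luciferase xenografts in the right back. Dosing started when tumors reached 100-200 mm³ (day 0), five per group. Peptide was given at 9 mg/kg i.p. in 200 µL every other day for 7 doses; PBS served as control. Bioluminescent imaging on day 14; tumor size and body weight tracked. Tumors fixed in paraformaldehyde, paraffin-sectioned, TUNEL-stained.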
# [15] = system: A549; assay: Antitumor activity against human A549 cells expressing luciferase gene xenografted in Balb/c nu/nu mouse assessed as tumor growth inhibition at 3 mg/kg administered intratumorally every 3 days for four times measured on day 12 by bioluminescent imaging analysis; format: functional, organism-based
# Procedure, shortened: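 Male BALB/c nu/nu mice, 4-6 weeks old, with subcutaneous A549-luciferase xenografts. Treatment began when tumors reached 100-200 mm³, five per group. Peptide was injected intratumorally at 3 mg/kg in 100 µL every 3 days for 4 doses; 100 µL PBS was the control. Bioluminescent imaging on day 12, with tumor size and body weight monitored.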
# [16] = Toxicity in Balb/c nu/nu mouse xenografted with human A549 cells expressing luciferase gene assessed as change in body weight at 9 mg/kg, ip administered every 2 days for seven times measured on day 14; format: organism-based; settings: in vivo, 48 h
# Procedure, shortened: (§3)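 Male BALB/c nu/nu mice, 4–6 weeks old, carrying subcutaneous A549-luciferase tumours (right back, cells in sterile PBS), dosed at a tumour size of 100–200 mm³; five per group, PBS controls. Two regimens: 9 mg/kg i.p. (200 µL) every other day ×7, ended day 14; or 3 mg/kg intratumoral (100 µL) every 3 days ×4, ended day 12. Body weight was monitored throughout.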
# [17] = Toxicity in Balb/c nu/nu mouse xenografted with human A549 cells expressing luciferase gene assessed as change in body weight at 3 mg/kg administered intratumorally every 3 days for four times measured on day 12; format: organism-based; settings: in vivo, other, 72 h; procedure, shortened: as §3
smiles,measurement,setting,value
CC[C@H](C)[C@H](NC(=O)[C@H](Cc1ccccc1)NC(=O)[C@H](CCCNC(=N)N)NC(=O)[C@H](C)NC(=O)[C@@H](NC(=O)[C@H](CO)NC(=O)[C@H](CCCNC(=N)N)NC(=O)[C@H](CCSC)NC(=O)[C@H](C)NC(=O)[C@H](CCCNC(=N)N)NC(=O)[C@H](Cc1ccccc1)NC(=O)[C@H](Cc1c[nH]c2ccccc12)NC(=O)CNC(=O)[C@H](CCCNC(=N)N)NC(=O)CCCC(=O)NCCCO[C@@H]1O[C@H](CO)[C@@H](O)[C@H](O)[C@H]1O)[C@@H](C)CC)C(=O)N[C@@H](C)C(=O)N[C@@H](CCCNC(=N)N)C(=O)N[C@@H](CCC(=O)O)C(=O)N[C@@H](CCCNC(=N)N)C(=O)N[C@@H](CC(C)C)C(=O)N[C@@H](CCCNC(=N)N)C(=O)N[C@@H](CCC(=O)O)C(=O)N[C@@H](Cc1cnc[nH]1)C(=O)N[C@@H](CC(C)C)C(=O)O ({NH(CH2)3O(βDGlc)-Glutaryl}-RGWFRAMRSIARFIARERLREHL-OH),fold change (FC),[1],1.5
same,Activity,[2],Active
same,Activity,[3],Active
same,Activity,[4],Active
same,Activity,[5],Active
same,Activity,[6],1.1%
same,Activity,[7],Active
same,Activity,[8],> 30%
same,Activity,[9],Active
same,Activity,[10],Active
same,Drug uptake,[11],Active
same,Drug uptake,[12],Active
same,Drug uptake,[13],Active
same,TGI,[14],Active
same,TGI,[15],Active
same,Activity,[16],Non-Toxic
same,Activity,[17],Non-Toxic
CC[C@H](C)[C@H](NC(=O)[C@H](Cc1ccccc1)NC(=O)[C@H](CCCNC(=N)N)NC(=O)[C@H](C)NC(=O)[C@@H](NC(=O)[C@H](CO)NC(=O)[C@H](CCCNC(=N)N)NC(=O)[C@H](CCSC)NC(=O)[C@H](C)NC(=O)[C@H](CCCNC(=N)N)NC(=O)[C@H](Cc1ccccc1)NC(=O)[C@H](Cc1c[nH]c2ccccc12)NC(=O)CNC(=O)[C@@H](N)CCCNC(=N)N)[C@@H](C)CC)C(=O)N[C@@H](C)C(=O)N[C@@H](CCCNC(=N)N)C(=O)N[C@@H](CCC(=O)O)C(=O)N[C@@H](CCCNC(=N)N)C(=O)N[C@@H](CC(C)C)C(=O)N[C@@H](CCCNC(=N)N)C(=O)N[C@@H](CCC(=O)O)C(=O)N[C@@H](Cc1cnc[nH]1)C(=O)N[C@@H](CC(C)C)C(=O)O (H-RGWFRAMRSIARFIARERLREHL-OH),fold change (FC),[1],1.5
same,Activity,[2],Active
same,Activity,[3],Active
same,Activity,[4],Active
same,Activity,[5],Active
same,Activity,[6],0.63%
same,Activity,[7],Active
same,Activity,[8],> 30%
same,Activity,[9],Active
same,Activity,[10],Active
same,Drug uptake,[11],Active
same,Drug uptake,[12],Active
same,Drug uptake,[13],Active
same,TGI,[14],Active
same,TGI,[15],Active
same,Activity,[16],Non-Toxic
same,Activity,[17],Non-Toxic
